Reference: article PMC7088158 (International Journal of Peptide Research and Therapeutics, 2006)

How the values were obtained:
[1] = Aqueous solubility of the substrates; assay type: physicochemical; conditions: standard form (CFO-1 N-terminus, Lys(BHQ-2)-amide C-terminus)
[2] = target: T1, Human erythrocyte calpain I (Homo sapiens, UniProt P07384); assay type: biochemical; conditions: pH 7.5
T1 sequence (P07384 1-714): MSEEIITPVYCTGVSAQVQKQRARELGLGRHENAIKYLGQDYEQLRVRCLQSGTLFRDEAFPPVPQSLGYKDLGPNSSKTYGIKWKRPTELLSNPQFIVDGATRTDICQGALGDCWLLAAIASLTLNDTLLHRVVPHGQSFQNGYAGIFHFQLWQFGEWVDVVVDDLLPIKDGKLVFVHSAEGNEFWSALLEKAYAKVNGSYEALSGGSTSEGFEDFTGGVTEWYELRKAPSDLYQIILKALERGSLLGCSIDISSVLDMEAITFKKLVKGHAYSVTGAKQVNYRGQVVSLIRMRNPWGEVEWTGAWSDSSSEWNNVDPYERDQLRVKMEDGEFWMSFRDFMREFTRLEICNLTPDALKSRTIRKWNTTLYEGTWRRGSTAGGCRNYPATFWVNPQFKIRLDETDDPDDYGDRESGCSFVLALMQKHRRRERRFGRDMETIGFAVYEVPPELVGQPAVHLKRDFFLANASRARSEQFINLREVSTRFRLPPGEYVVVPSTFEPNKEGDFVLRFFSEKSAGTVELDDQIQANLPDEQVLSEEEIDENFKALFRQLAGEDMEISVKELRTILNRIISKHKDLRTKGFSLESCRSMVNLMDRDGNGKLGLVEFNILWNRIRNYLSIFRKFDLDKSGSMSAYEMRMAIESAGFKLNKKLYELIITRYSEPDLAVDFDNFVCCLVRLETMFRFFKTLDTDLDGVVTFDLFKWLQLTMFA
T1 sequence (P04632 1-268 partner): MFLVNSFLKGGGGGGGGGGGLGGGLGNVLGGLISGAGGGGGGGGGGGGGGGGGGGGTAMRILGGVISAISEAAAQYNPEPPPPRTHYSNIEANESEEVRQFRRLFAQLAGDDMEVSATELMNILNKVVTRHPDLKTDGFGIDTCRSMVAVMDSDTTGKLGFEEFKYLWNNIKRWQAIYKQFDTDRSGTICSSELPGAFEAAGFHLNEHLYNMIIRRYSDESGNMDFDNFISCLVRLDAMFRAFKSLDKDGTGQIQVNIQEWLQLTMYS

[3] = system: primary hippocampal neurons; experiment: Live cell imaging of probe entry and fluorescence in primary hippocampal neurons; assay type: cell-based, rat; conditions: cA 1 μM preloaded 30 min in Ca2+-free buffer, ionomycin 5 μM then CaCl2 0.2 mM
Method in brief: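 Hippocampal neurons from E18 rat hippocampi, papain-dissociated (2 mg/mL, 30 min, 37 °C), plated at 1 × 10^5 cells/well on poly-D-lysine cover glasses and used at 9–12 DIV. Medium was Neurobasal/B27 with 1% FBS and glutamate, half-replaced on days 4 and 7. Confocal imaging at 37 °C, 20× air objective, 543 nm excitation, 560–615 nm emission, frames every 1–2 min.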

[4] = system: trypsin; conditions: pH 7.5
[5] = target: α-chymotrypsin (Bos taurus, UniProt P00766, DEL14-15/DEL147-148); conditions: pH 7.5
[6] = system: primary cortical neurons; experiment: Live cell imaging of probe entry and fluorescence in primary cortical neurons; assay type: cell-based, rat; conditions: washed
Method in brief: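 Cortical neurons from E18 rat cortices, papain-dissociated (2 mg/mL, 30 min, 37 °C), plated at 1 × 10^5 cells/well on poly-D-lysine-coated chambered cover glasses in Neurobasal/B27 medium and used at 5 DIV. Confocal live imaging used a 20× air objective at 37 °C, with 543 nm excitation and emission collected at 560–615 nm. Frames were taken every 1–2 min.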

| Substance | Effectiveness as calpain substrate, in words [2] | Stability to chymotrypsin, in words [5] | other results |
| --- | --- | --- | --- |
| EVYGM*M* [cG] |  |  | Solubility, in words [1]: very poorly soluble |
| GSGTSS [cA] | proceeded only partially |  | Intracellular fluorescence on activation of calpain pathways by ionomycin [3]: fluorescence was observed |
| PLFAER [cW] | far superior calpain substrate compared to cA |  | Stability to trypsin, in words [4]: poor stability |
| PLGAERP [cXa] | rather similar as a calpain substrate to its parent | affected remarkably little |  |
| PLLAERP [cXb] | at least as an effective calpain substrate as its parent | considerably improved chymotryptic stability |  |
| PLLAERP [cXe] | improved calpain substrate | very much more stable to chymotrypsin | Intracellular fluorescence following ionomycin ([6]; cXe 2 μM 40 min, ionomycin 5 μM): increased intracellular fluorescence; Entry into cells without transporter sequence ([6]; cXe 2 μM preloaded 40 min, confocal imaging 37 °C): proved to enter cells without a transporter sequence |
| PLLAERP [cXf] |  | little improvement |  |
| PLLAERP [cXg] |  | significantly improved |  |
| PLVAERP [cXc] | dramatically reduced the effectiveness of calpain processing |  |  |
| VVQAGI [cM] |  |  | Solubility, in words [1]: very poorly soluble |
| VVTAEA [cJ] |  |  | Solubility, in words [1]: very poorly soluble |
